Screens deposited in PubChem by The Scripps Research Institute Molecular Screening Center.
MC4R antagonist = human MC4R antagonism in cAMP assay. hit rate 0.48% among 360,000. inhibition, % at 6.5 µM. AID 540295. MC4R-expressing cells, MTII-stimulated cAMP, LANCE TR-FRET;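 active = inhibition above its plate's cutoff, the mean of tested wells on that plate plus 3 SD, cut at about 29% in these data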;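 also: 0% = Melanotan II alone and 100% = Melanotan II plus saturating MCL0020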
Target sequence (P32245 whole entry, looked up): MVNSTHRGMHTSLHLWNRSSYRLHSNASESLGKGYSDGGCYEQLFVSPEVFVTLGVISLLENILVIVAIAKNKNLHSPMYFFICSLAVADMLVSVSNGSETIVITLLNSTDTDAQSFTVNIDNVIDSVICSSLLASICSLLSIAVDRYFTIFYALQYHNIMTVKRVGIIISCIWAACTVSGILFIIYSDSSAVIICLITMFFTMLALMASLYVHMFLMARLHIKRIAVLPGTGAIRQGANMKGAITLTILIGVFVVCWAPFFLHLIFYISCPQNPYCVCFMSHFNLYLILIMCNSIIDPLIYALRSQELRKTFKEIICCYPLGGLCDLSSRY
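Assay system: U2OS-MC4R stable cell line; Also added: Melanotan II; Technique: Eu-cAMP/anti-cAMP TR-FRET, emission 671 nm; Times: 30-min compound, 1-h challenge, 1-h detection, room temperature.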
bovine MsrA act = activators of bovine methionine sulfoxide reductase A | purified bovine MsrA, absorbance read-out | activation, % at 10.6 µM | hit rate 0.3% among 360,000 | AID 602163; in the data active = activation above about 7.5%;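 also: 0% = vehicle and 100% = reference activator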
MsrA inh = inhibitors of bovine MsrA; purified bovine MsrA, absorbance read-out; inhibition, % at 15.5 µM; hit rate 0.75% among 360,000; in the data active = inhibition above about 4.5%;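 also: 0% = vehicle wells with enzyme and 100% = reference inhibitor wells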
MC4R barr agon = human MC4R agonism via beta-arrestin | U2OS MC4R beta-arrestin complementation, luminescence; percent of melanotan II response, DMSO zero | hit rate 0.98% among 360,000 | activation, % at 8.9 µM | P32245;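 active = activation above a per-plate cutoff, the mean activation of sample wells on that plate plus 3 SD, cut at about 8% in these data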
MsrA act confirm = bovine methionine sulfoxide reductase A activation confirmed; AID 602270; hit rate 12% among 1,000; activation, % at 10.6 µM; purified bovine MsrA, absorbance read-out; shares compounds with bovine MsrA act; in the data active = activation above about 4%;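 also: enzyme coupled to thioredoxin and thioredoxin reductase with NADPH; 0% = vehicle wells and 100% = reference activator wells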
The depositor's hits bear a star; / = not tested or not shown. Only some compounds are listed: those with a hit (about 2.3% of all), similar ones and a draw of the others.

SMILES | MC4R antagonist | bovine MsrA act | MsrA inh | MC4R barr agon | MsrA act confirm
COC(=O)c1ccc(NC(=O)[C@H](C)NC(N)=O)cc1 | 10 | 23* | 0 | -1 | -1
CCOC(=O)c1c(C)oc2c1C(=O)c1ccccc1C2=O | -8 | 3 | 0 | -2 | /
CCOC(=O)N(C)c1c(CC)nc2c(OCc3cccc(Cl)c3)cccn12 | -1 | 9.2* | 1 | -2 | -3
CN(C)CCNC(=O)c1cccc(-c2cnc3c(NC=O)cc(-c4cc(F)c(F)c(F)c4)cn23)c1 | -3 | 8.0* | 0 | 8 | -1
COC(=O)c1sc(NC(=O)CSc2nc3nc(C)cc(C)n3n2)c(C(=O)OC)c1C | 28 | -4 | 0 | 0 | /
CC(C)c1ccc(NC(=S)NCc2cccs2)cc1 | 0 | 8.1* | 1 | -1 | -3
O=C(CCCc1ccccc1)NCCC1=CCCCC1 | -6 | 8.5* | 1 | -3 | -2
COc1ccccc1NC(=O)COC(=O)c1ccc([N+](=O)[O-])s1 | 10 | 33* | 2 | -3 | 18*
CSc1nnc(NC(=O)c2nc(S(=O)(=O)Cc3ccccc3)ncc2Cl)s1 | 23 | -5 | 0 | -3 | /
COc1ccc(/C=N/Nc2nncn2N)cc1Br | 9 | 25* | 0 | -1 | 2
COc1ccc(OC)c(NC(=O)CNC(=O)Cn2cnc3sc(C)cc3c2=O)c1 | 14 | -2 | 0 | -1 | /
CC(c1nnnn1C1CCCCC1)N(Cc1ccccc1)Cc1cccnc1 (stereo unspecified) | -3 | 11* | 1 | 1 | 1
CC(C)(C)c1ccc(C2(C)NC(=O)N(CC(=O)NCc3cccs3)C2=O)cc1 (stereo unspecified) | 8 | -1 | 0 | -1 | /
CCc1cc2c(-c3ccccc3)cc(=O)oc2cc1OC(=O)c1cccs1 | 7 | 11* | 2 | -1 | -4
S=c1[nH]nc(Cc2ccccc2)n1Cc1ccco1 | -2 | 7.7* | -1 | -1 | 0
Cc1ccc(Cl)cc1NC(=O)c1cnn2c1NC(c1ccco1)CC2C(F)(F)F (stereo unspecified) | 7 | -1 | -1 | 0 | /
N#Cc1c(-c2ccc(Br)cc2)cc(-c2cccnc2)nc1N | 7 | -6 | 1 | -1 | /
c1ccc(SSc2ccccn2)nc1 | -7 | 11* | / | -5 | 7.5*
COC(=O)Cc1[nH]nc2c1C(c1c[nH]c3ccccc13)C(C#N)=C(N)O2 (stereo unspecified) | -3 | 12* | -1 | -1 | -1
Cc1ccc(C(N)=O)cc1S(=O)(=O)Nc1cccc(C)c1C | 4 | 16* | -1 | -1 | -4
CC(=O)c1nccs1 | 12 | 16* | / | 1 | -2
COc1ccc(C2/C(=C(/O)c3ccccc3)C(=O)C(=O)N2CCCN2CCOCC2)cc1 (stereo unspecified) | -9 | -2 | 3 | -2 | /
O=C(CN1CCN(c2ccc(F)cc2)CC1)NCc1ccc(Cl)cc1 | -1 | -3 | -1 | 0 | /
CC(=O)NC(Cc1ccccc1)C(=O)NC1CCN(C(=O)NCc2ccccc2)CC1 (stereo unspecified) | 10 | -5 | 1 | 1 | /
C=CC[C@@H](Cc1ccc(F)cc1)C(=O)OC[C@@H]1CCCN1C(=O)[C@@H](CC=C)CC(=O)N[C@@H](CO)Cc1ccccc1 | 2 | -4 | 0 | 8 | /
SMILES | MC4R antagonist | bovine MsrA act | MsrA inh | MC4R barr agon | MsrA act confirm
Cc1ccc(N(CC(=O)N=Nc2c(O)[nH]c3ccccc23)S(C)(=O)=O)c(C)c1 | 2 | -3 | 1 | -1 | /
Cc1ccc(C)c(OCC(=O)NNC(=O)c2ccc(=O)[nH]c2)c1 | -1 | -3 | 0 | 0 | /
CCc1nnc(NC(=O)CSc2nc(C)c3c(c2C#N)CCCC3)s1 | -9 | 15* | / | -2 | -2
COC(=O)c1[nH]c2c(c1C)C(=O)CC(c1cc(OC)ccc1OC)C2 (stereo unspecified) | -29 | 9.9* | -1 | 0 | 0
S=c1nc(-c2cccc(Br)c2)[nH][nH]1 | 8 | 9.8* | 1 | 0 | 6.1*
O=C1Nc2ccccc2Nc2ccccc21 | 2 | -2 | 0 | 0 | /
COC(=O)c1cccc(NC(=O)CSc2nnc(COc3ccccc3)n2C)c1 | 3 | 1 | -1 | 0 | /
C=CCn1c(SCCN2CCCC2)nc2c([nH]c3ccccc32)c1=O | -25 | 8.4* | 1 | -1 | -1
CCOC(=O)/C(C#N)=C1/SC(C)C(=O)N1c1ccc(Br)cc1 (stereo unspecified) | 3 | -13 | 2 | 2 | /
COc1ccc(-n2c(=O)c3c4c(sc3n(CC(=O)Nc3cc(C)[nH]n3)c2=O)CCC4)c(OC)c1 | 11 | -2 | 0 | 0 | /
CN(C)C(=O)c1ccc(Cl)cc1[N+](=O)[O-] | 1 | 1 | -2 | -2 | /
O=C(c1ccc([N+](=O)[O-])o1)N1CCc2ccccc21 | -5 | 10* | 3 | -1 | 2
CCc1nnc(N/N=C/c2c(Cl)cccc2Cl)n1N | 7 | 5 | 0 | -3 | /
O=C(O)CCC(=O)Nc1ccc(Br)cc1C(=O)c1ccc(Cl)cc1 | -6 | -5 | 4 | -1 | /
CCOc1ccccc1OCCCNCc1ccco1 | 2 | 13* | 0 | 1 | -1
CC(=O)c1sc(N2CCOCC2)nc1-c1ccccc1 | 12 | -3 | 1 | -1 | /
O=[N+]([O-])c1cc(Br)c(O)c(C=Nc2ccc(N3CCOCC3)cc2)c1 | -1 | 10* | 1 | -3 | 7.8*
CC1(C)C=C(c2ccc(C=O)s2)CC(C)(C)N1 | -6 | 1 | 2 | -1 | /
CCc1nnc(N/N=C/c2cccs2)n1N | 1 | 8.1* | 2 | 1 | -2
CCN(CC)S(=O)(=O)c1ccc(NC(=O)CNC2CCCCC2)cc1 | 4 | 8.4* | -1 | -1 | -1
CCCCCCSc1cc(-c2nc3ccc(C)cn3c2NCc2ccccc2)ccc1OC | 13 | -1 | 1 | -1 | /
CCOC(=O)C(=O)N(C)c1c(CC)nc2c(OCCC3CCCCC3)cccn12 | 8 | 8.2* | 0 | -2 | 1
C[C@]12C(=O)N(c3ccc(C(F)(F)F)cc3)C(=O)N1[C@H]1c3ccccc3OC[C@@H]1[C@H]2c1ccccc1 | 13 | -14 | -1 | 4 | /
O=C1/C(=C/c2ccc(O)cc2)SC(=S)N1CC1CCCO1 (stereo unspecified) | -16 | 11* | 2 | -3 | -1
O=C(Cn1ncc2c(=O)oc3ccccc3c21)NCCC1=CCCCC1 | 3 | 3 | 0 | 0 | /
SMILES | MC4R antagonist | bovine MsrA act | MsrA inh | MC4R barr agon | MsrA act confirm
FC(F)(F)c1cccc(-c2nc3nc(Cl)c(Cl)nc3[nH]2)c1 | 14 | 12* | / | 0 | -4
O=C(NCc1ccc2c(c1)OCO2)c1ccc(-n2cnnn2)cc1 | -1 | -14 | -2 | 2 | /
COc1cc(SC)ccc1C(=O)OCC(=O)NC(=O)NC(C)C | 2 | 7.9* | 0 | -3 | -3
CC(=O)Nc1cccc(Oc2ncccc2[N+](=O)[O-])c1 | 11 | -2 | 0 | 0 | /
Cc1oc2c(c1C(=O)O)C(=O)c1ccccc1C2=O | 3 | 8.4* | 0 | 0 | 0
CCOc1ccc(C2NCCc3cc(OC)c(OC)cc32)cc1OC (stereo unspecified) | 3 | -1 | 1 | 0 | /
